# From ChEMBL document CHEMBL4513216, “Probing the Open Global Health Chemical Diversity Library for Multistage-Active Starting Points for Next-Generation Antimalarials” (ACS Infect Dis, 2020)
# Experiment: Toxicity liver stage against HepG2, at 10uM
# Type: cell-based
# Set-up: test concentration 10 uM, cell line HepG2-A16-CD81EGFP
# Conditions: human, HepG2-A16-CD81EGFP cells; read-out: INHIBITION
# Outline: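 Uninfected HepG2-A16-CD81EGFP cells, 3 × 10^3 per well, 1536-well, plated on prespotted compound at 10 μM final, parasite-free screening media added to match infected plates; puromycin 10 μM positive, DMSO 0.5% negative; run in parallel with 48 h PbLuc assay at 37 °C, 5% CO2; viability by CellTiter-Glo luminescence, normalized to controls.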
row,Structure (SMILES),cytotoxicity at 10 µM [%]
1,CC(C)(C(=O)N1CCC(CS(N)(=O)=O)CC1)c1ccccc1F,6.03
2,c1cnc2ccc(C[C@@H]3CC[C@H](CN4CCCOCC4)O3)cc2c1,-1.6
3,CCCN(Cc1ccc(S(=O)(=O)NC)cc1)Cc1ccccc1OC,-0.89
4,CCc1nc(CN2CCCC(NCc3ncc(C(C)(C)C)o3)C2)no1 (stereo not given),1.97
5,COCc1cccc(C(=O)N2CCCN(C(=O)OCC(C)C)CC2)c1,-10
6,Cn1ccc(CN2CCC(CC(=O)N3CCCC3)CC2)cc1=O,-12.6
7,CN1C[C@H]2CN(C(=O)c3ccc4c(c3)OCO4)CCN2C1=O,-0.434
8,O=S(=O)(C1CC1)N1CC[C@]2(C[C@@H](Oc3ccccn3)CO2)C1,-10.4
9,CNc1cccc(C2CCCN(C(=O)c3cscn3)C2)n1 (stereo not given),-11.3
10,c1cc(CNCCc2cn3ccccc3n2)c2c(c1)OCCCO2,15.2
11,N#Cc1ccnc(N2CCN(CC(O)c3ccc(F)cc3)CC2)c1 (stereo not given),2.99
12,CC(C)(C)C(=O)N[C@H]1C[C@@H](Cc2cc(CN3CCOCC3)on2)C1(C)C,-7.15
13,Cc1cc(COC(=O)[C@@H]2Cc3ccccc3CN2S(C)(=O)=O)no1,-9.87
14,Cc1ccc(C(C)N(C)Cc2nc3c(cnn3C)c(=O)[nH]2)cc1 (stereo not given),-3.91
15,CCn1cnnc1C1CCN(C(=O)c2cccc(N(C)C)c2)CC1,1.54
16,Fc1cc(CN2CCOC3(CCOCC3)C2)ccc1OC(F)F,-11.9
17,Cc1cc(C)c(CNC(=O)N2CCOC(c3ccccc3)C2)c(=O)[nH]1 (stereo not given),0.0687
18,Cc1nn(C)c(C)c1CC(=O)NCc1ccnc(N2CCOCC2)c1,-14.7
19,CCC1=N[C@@]2(CC[C@@H]3CN(C(=O)NCC(C)C)C[C@@H]32)C(=O)N1CC(C)C,-3.64
20,CNS(=O)(=O)c1cc(C)c2[nH]c(=O)cc(C)c2c1,-7.76
21,COCCn1ccc(NC(=O)Nc2ccccn2)n1,3.18
22,CC(C)c1ncc(CNC2(c3ccc(Cl)cc3)CC2)cn1,-32.3
23,CC(Cn1cncn1)NC(=O)c1cn(Cc2ccccc2F)nn1 (stereo not given),-1.62
24,CCNC(=O)[C@@H]1CCCN1C1(C(=O)NC)CCC1,-1.66
25,O[C@@H]1CCN(c2ccc3c(Cl)ccnc3c2F)C1,2.12
26,CCOc1ncccc1NC(=O)C1CCS(=O)(=O)C1 (stereo not given),-16.7
27,Cn1cc(C2(C)CN(Cc3ccc(Cl)c(F)c3)CCO2)cn1 (stereo not given),4.98
28,CC(=O)N1CCC2(C=C(C(=O)NC3CC3)c3ccccc32)CC1,4.59

row,Structure (SMILES),cytotoxicity at 10 µM [%]
1,COc1ccc(OCCNCCn2cccn2)cc1,2.05
2,OC1(CNCCCN2CCc3ccccc32)CCNC1 (stereo not given),11.5
3,Cc1nc2ccccn2c1CC(=O)N[C@@H]1CC[C@@H](N2CCCC2)[C@@H]1O,-12.4
4,CS(=O)(=O)CCNCc1ccc(OCc2ccccn2)cc1,-128
5,CCN(C(=O)CN1CCCN(c2nc(C)ns2)CC1)C1CC1,-4.08
6,CCC(C)NC(=O)c1ccc(CNC(=O)CCC(C)C)cc1 (stereo not given),2.27
7,Cc1cc(C)cc(C2(C(=O)NCC(C)CN3CCCC3=O)CC2)c1 (stereo not given),1.42
8,COCCNC(=O)[C@@H]1CN(c2ncccn2)C[C@H]2OCC[C@H]21,-68.4
9,O[C@H]1COCCN(Cc2cccc3c2OCO3)C1,-3.04
10,Cc1ccsc1CN1CCc2c(nc(N3CCCCC3C)[nH]c2=O)C1 (stereo not given),-3.42
11,Cn1ccnc1CN1CCN2C[C@H](Oc3ccccc3)C[C@H]2C1,7.14
12,COCc1nc(C(=O)NS(=O)(=O)c2ccc(Cl)cc2F)cs1,8.13
13,O=C1C(NS(=O)(=O)c2ccc(F)cc2F)CCN1Cc1ccccc1 (stereo not given),-0.885
14,Cc1ccc2[nH]c(CN(C)c3cc(CCN)nc(C)n3)nc2c1,0
15,COc1ccccc1C(=O)NC[C@H]1COCc2nc3c(C)cccc3n21,0.331
16,COc1ccc(CC2CN(C3CCSCC3)CCO2)cc1 (stereo not given),4.49
17,Cc1cnn(CC2CCCCN2Cc2nc(-c3ccoc3)no2)c1 (stereo not given),-7.2
18,c1cnc(-c2nc(CN3CCCN(Cc4cccs4)CC3)cs2)nc1,-7.66
19,c1ccc(OCCNCc2cccs2)nc1,-3.26
20,CCn1nc(C)c2nc(C)nc(NCCc3ccccc3)c21,25.2
21,O=C1NCCN(CC2CC2)C12CCN(Cc1ccc3c(c1)OCO3)CC2,-1.06
22,Cc1ccc([C@]2(O)CC[C@H]3CN(Cc4cc(C)c(O)c(C)c4)C[C@H]32)nc1,-6.72
23,COc1ccc(C[C@H]2CN(c3cc(OC)ncn3)CC[C@H]2OC)cc1,54.5
24,CNC(=O)N1CCc2nc(C(=O)Nc3cccnc3)sc2CC1,1.99
25,COc1c(Br)c(CC2CC(CO)=NO2)c(OC)c2c1OCO2 (stereo not given),6.36
26,COCCCC(=O)N(C)c1ccc(F)c(Cl)c1,-0.577
27,O=C1CC(C2CCCCC2)c2c(n(C3CCCC3)[nH]c2=O)N1 (stereo not given),-5.01
